This passage reports EC50 and Activity results from ChEMBL document CHEMBL1147243, “Antitumor agents. 228. five new agarofurans, Reissantins A-E, and cytotoxic principles from Reissantia buchananii” (2003).

Assay [1] relates to HCT-8. The assay is described as follows: Cytotoxicity against human HCT8 cells after 3 days by SRB assay. The assay is classed as functional. Conditions: HCT-8, 72 h, read-out: ED50 (the source's name). The method, boiled down: (§1)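 Tumour lines kept in RPMI-1640 with 25 mM HEPES, 0.25% sodium bicarbonate, 10% FBS and 100 µg/mL kanamycin. Freshly trypsinized cells were seeded at 1500-7500 per well with compound from DMSO-diluted stock. After 3 days, attached cells were fixed with cold 50% TCA, stained with 0.4% SRB, and the bound dye was solubilized and read at 562 nm. ED50 is the concentration giving 50% growth reduction.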
On the technique in general: Sulforhodamine B stains cellular protein and so reports cell mass.

The subject of assay [2] is KB. In words: Cytotoxicity against human KB cells after 3 days by SRB assay. In kind it is functional. Conditions: 72 h, read-out: ED50 (the source's name). The method in brief:
as §1

Assay [3] in a line: Cytotoxicity against human KBVIN cells after 3 days by SRB assay. The assay is classed as functional. Conditions: 72 h, read-out: ED50 (the source's name). The method in brief: (§2)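 Freshly trypsinized cells from T-25 stock cultures were seeded at 1500-7500 cells/well with compound added from DMSO-diluted stock. The medium was RPMI-1640 with 25 mM HEPES, 0.25% sodium bicarbonate, 10% FBS and 100 µg/mL kanamycin. After 3 days, attached cells were fixed with cold 50% TCA, stained with 0.4% SRB, and the bound dye solubilized and read at 562 nm. ED50 is the concentration giving 50% growth reduction.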

The nature of assay [4]: Cytotoxicity against human U87MG cells after 3 days by SRB assay. The assay is classed as functional, U-87MG ATCC. Conditions: U-87 MG, 72 h, read-out: ED50 (the source's name). The method in brief:
as §2

The test system of assay [5] is PC-3. In words: Cytotoxicity against human PC3 cells after 3 days by SRB assay. In kind it is functional. Conditions: PC-3, 72 h, read-out: ED50 (the source's name). The method, boiled down:
as §1

Assay [6] has as its system 1A9. The assay is described as follows: Cytotoxicity against human 1A9 cells after 3 days by SRB assay. Conditions: 1A9, 72 h, read-out: ED50 (the source's name). In kind it is functional. The method, boiled down: as §1
The subject of assay [7] is 1A9/ptx-10. In words: Cytotoxicity against human 1A9/PTX10 cells after 3 days by SRB assay. Conditions: 1A9/ptx-10, 72 h, read-out: ED50 (the source's name). The assay is classed as functional. The method in brief: as §1
Assay [8] relates to 1A9. In words: Cytotoxicity against human 1A9 cells after 6 days by SRB assay. The assay is classed as functional. Conditions: 1A9, 144 h, read-out: ED50 (the source's name). The method, boiled down:
(§3)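 Cells were grown in RPMI-1640 supplemented with 25 mM HEPES, 0.25% sodium bicarbonate, 10% FBS and 100 µg/mL kanamycin. Freshly trypsinized cells were plated at 1500-7500 per well with compound from DMSO-diluted stock over a 6-day assay period. Cells were fixed with cold 50% TCA and stained with 0.4% SRB, and the solubilized dye was read at 562 nm. ED50 is the concentration reducing growth by 50%.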

For assay [9], the system named is 1A9/ptx-10. In words: Cytotoxicity against human 1A9/PTX10 cells after 6 days by SRB assay. In kind it is functional. Conditions: 1A9/ptx-10, 144 h, read-out: ED50 (the source's name). The method, boiled down:
as §3

The subject of assay [10] is A549. In words: Cytotoxicity against human A549 cells after 3 days by SRB assay. The assay is classed as functional. Conditions: A549, 72 h, read-out: ED50 (the source's name). The method in brief: as §1
The subject of assay [11] is MCF7. The assay is described as follows: Cytotoxicity against human MCF7 cells after 3 days by SRB assay. Conditions: MCF7, 72 h, read-out: ED50 (the source's name). In kind it is functional. The method in brief: as §1
The subject of assay [12] is KBVIN. In words: Cytotoxicity against human KBVIN cells at 20 ug/ml after 3 days by SRB assay. The assay is classed as functional, cell-based.
The subject of assay [13] is U-87MG ATCC. The assay is described as follows: Cytotoxicity against human U87MG cells at 20 ug/ml after 3 days by SRB assay. In kind it is functional, cell-based.
Assay [14] has as its system HCT-8. In words: Cytotoxicity against human HCT8 cells at 20 ug/ml after 3 days by SRB assay. The assay is classed as functional, cell-based.
The test system of assay [15] is 1A9. In words: Cytotoxicity against human 1A9 cells at 20 ug/ml after 6 days by SRB assay. The assay is classed as functional, cell-based.

In brackets after ≈: the same amount, converted by molar mass. Activity calls are given as the source filed them. No cut-off for these calls is given here.

Take `COC(=O)[C@]1(C)CC[C@]2(C)CC[C@]3(C)C4=CC(=O)c5c(cc(O)c(O)c5C)[C@]4(C)CC[C@@]3(C)[C@@H]2C1`: the EC50 is 14.1 µg/mL (≈ 29.3 µM) in assay [1]; 14.5 µg/mL (≈ 30.2 µM) in [2]; 16.6 µg/mL (≈ 34.5 µM) in [3]; greater than 20 µg/mL in assay [4]; greater than 20 µg/mL in assay [5]; 11.7 µg/mL (≈ 24.3 µM) in assay [6]. For the same compound, the EC50 in assay [7] was 12.4 µg/mL (≈ 25.8 µM); in assay [8], 10.7 µg/mL (≈ 22.3 µM); in [9] it was 7.1 µg/mL (≈ 14.8 µM); in assay [10] it was 16.4 µg/mL (≈ 34.1 µM); in assay [11], 12.8 µg/mL (≈ 26.6 µM).
Consider `CC1(C)CC[C@]2(C)CC[C@]3(C)C(=CC[C@@H]4[C@@]5(C)CC[C@H](O)C(C)(C)C5C(=O)C[C@]43C)[C@H]2C1` (some centres undefined), for which the EC50 in [1] was 13.7 µg/mL (≈ 31.1 µM); in assay [2], 13 µg/mL (≈ 29.5 µM); in assay [3], 14.7 µg/mL (≈ 33.4 µM); in assay [4], 6.7 µg/mL (≈ 15.2 µM); in assay [5], 15.1 µg/mL (≈ 34.3 µM); in assay [6], 11.4 µg/mL (≈ 25.9 µM). Moreover, the EC50 worked out at 11 µg/mL (≈ 25 µM) in assay [7]; 11.3 µg/mL (≈ 25.6 µM) in [8]; 11.2 µg/mL (≈ 25.4 µM) in [9]; 13.3 µg/mL (≈ 30.2 µM) in assay [10]; 14.6 µg/mL (≈ 33.1 µM) in assay [11].
Regarding `CC[C@H](CC[C@@H](C)[C@H]1CC[C@H]2[C@@H]3CC=C4C[C@@H](O)CC[C@]4(C)[C@H]3CC[C@]12C)C(C)C` [BETA-SITOSTEROL], the EC50 was greater than 20 µg/mL in [1]; greater than 20 µg/mL in [2]; greater than 20 µg/mL in assay [3]; greater than 20 µg/mL in assay [4]; greater than 20 µg/mL in assay [5]; 16.8 µg/mL (≈ 40.5 µM) in assay [6]. The EC50 in assay [7] was 20 µg/mL (≈ 48.2 µM); in assay [8] it was 10.6 µg/mL (≈ 25.6 µM); in assay [9] it was 9.5 µg/mL (≈ 22.9 µM); in assay [10] it was greater than 20 µg/mL; in [11], greater than 20 µg/mL.
For the compound `CC1=C(O)C(=O)C=C2C1=CC=C1[C@@]2(C)CC[C@@]2(C)[C@@H]3C[C@](C)(C(=O)O)CC[C@]3(C)CC[C@]12C` [CELASTROL], the EC50 in assay [1] stood at 0.23 µg/mL (≈ 0.51 µM); in assay [2], 0.2 µg/mL (≈ 0.444 µM); in assay [3], 0.34 µg/mL (≈ 0.755 µM); in assay [4], 0.22 µg/mL (≈ 0.488 µM); in [5], 0.27 µg/mL (≈ 0.599 µM); in assay [6], 0.091 µg/mL (≈ 0.202 µM). The EC50 in assay [7] was found to be 0.1 µg/mL (≈ 0.222 µM); in assay [8], 0.11 µg/mL (≈ 0.244 µM); in assay [9], 0.11 µg/mL (≈ 0.244 µM); in [10] it was 0.25 µg/mL (≈ 0.555 µM); in assay [11], 0.21 µg/mL (≈ 0.466 µM).
Take `CC(=O)O[C@H]1C(=O)[C@@]2(C)[C@H]([C@H](OC(=O)c3ccccc3)[C@]3(O)C[C@H](OC(=O)[C@H](O)[C@@H](NC(=O)c4ccccc4)c4ccccc4)C(C)=C1C3(C)C)[C@]1(OC(C)=O)CO[C@@H]1C[C@@H]2O` [PACLITAXEL]: the EC50 turned out to be 0.011 µg/mL (≈ 0.0129 µM) in [1]; 0.001 µg/mL (≈ 0.00117 µM) in [2]; 0.002 µg/mL (≈ 0.00234 µM) in assay [6]; 0.041 µg/mL (≈ 0.048 µM) in assay [8]; 0.005 µg/mL (≈ 0.00586 µM) in assay [10].
As for `COC(=O)[C@]1(C)CC[C@]2(C)CC[C@]3(C)C4=CC=C5C(=CC(=O)C(O)=C5C)[C@]4(C)CC[C@@]3(C)[C@@H]2C1` [PRISTIMERIN], the EC50 came to 0.15 µg/mL (≈ 0.323 µM) in assay [1]; 0.1 µg/mL (≈ 0.215 µM) in assay [2]; 0.29 µg/mL (≈ 0.624 µM) in [3]; 0.17 µg/mL (≈ 0.366 µM) in [4]; 0.23 µg/mL (≈ 0.495 µM) in [5]; 0.1 µg/mL (≈ 0.215 µM) in assay [6]. Besides, the EC50 was determined as 0.11 µg/mL (≈ 0.237 µM) in assay [7]; 0.11 µg/mL (≈ 0.237 µM) in assay [8]; 0.076 µg/mL (≈ 0.164 µM) in assay [9]; 0.31 µg/mL (≈ 0.667 µM) in [10]; 0.14 µg/mL (≈ 0.301 µM) in [11].
Take `CC(=O)O[C@H]1[C@@H]2[C@@H](OC(=O)c3ccc(=O)n(C)c3)[C@@]3(OC2(C)C)[C@@](C)([C@@H](OC(C)=O)CC[C@]3(C)O)[C@H]1OC(=O)c1ccccc1` [REISSANTIN A]: the EC50 in [1], in [2], in assay [5], in assay [6], in assay [7] and in assay [8] was greater than 20 µg/mL throughout. Moreover, the EC50 in assay [9], in assay [10] and in assay [11] was greater than 20 µg/mL each time. Besides, the result in assay [12] and in assay [13] was inactive.
For the compound `CC(=O)O[C@H]1[C@@H]2[C@@H](OC(=O)c3ccc(=O)n(C)c3)[C@@]3(OC2(C)C)[C@](C)([C@H]1OC(=O)c1ccccc1)[C@@H](OC(C)=O)[C@@H](OC(=O)c1ccccc1)C[C@]3(C)O` [REISSANTIN B], the EC50 in assay [1] was greater than 20 µg/mL; in [2], 11.7 µg/mL (≈ 15.7 µM); in assay [3], 17.1 µg/mL (≈ 22.9 µM); in assay [4], greater than 20 µg/mL; in [5], greater than 20 µg/mL; in [6], 17.1 µg/mL (≈ 22.9 µM). In addition, the EC50 in assay [7] was greater than 20 µg/mL; in assay [8], 13.7 µg/mL (≈ 18.4 µM); in assay [9] it was 15.3 µg/mL (≈ 20.5 µM); in assay [10], 15.3 µg/mL (≈ 20.5 µM); in assay [11], greater than 20 µg/mL.
For the compound `CC(=O)O[C@H]1CC[C@](C)(O)[C@]23OC(C)(C)[C@H]([C@H](O)[C@H](OC(=O)c4ccccc4)[C@]12C)[C@H]3O` [REISSANTIN D], the EC50 in assay [2], in assay [5], in assay [6], in assay [7], in assay [8] and in assay [9] was greater than 20 µg/mL throughout. Moreover, the EC50 in [10] is greater than 20 µg/mL; in assay [11] it was 16.2 µg/mL (≈ 36.1 µM). The result in assay [14], in assay [12] and in [13] was inactive.
Turning to `CC(=O)O[C@H]1[C@@H]2[C@@H](O)[C@@]3(OC2(C)C)[C@@](C)([C@@H](OC(C)=O)CC[C@]3(C)O)[C@H]1OC(=O)c1ccccc1` [REISSANTIN E], the EC50 was greater than 20 µg/mL in [1]; 14.4 µg/mL (≈ 29.4 µM) in assay [2]; 16.5 µg/mL (≈ 33.6 µM) in assay [3]; greater than 20 µg/mL in assay [5]; greater than 20 µg/mL in assay [6]; greater than 20 µg/mL in assay [7]. Moreover, the EC50 in [9], in assay [10] and in [11] was greater than 20 µg/mL in each case. The result in assay [13] and in [15] was inactive.
